ChEMBL document CHEMBL3244330, “Structure--activity relationships of n-substituted dopamine and 2-amino-6,7-dihydroxy-1,2,3,4-tetrahydronaphthalene analogues: behavioral effects in lesioned and reserpinized mice” (J Med Chem, 1979)
Calls of active or inactive are those of the source. The rule behind the calls is not given here.

What was measured:
Mus musculus [1] = assay: Postural effect on caudectomized Swiss albino mouse assessed as latency to onset time of asymmetric postural effect at 90.8 mg/kg, ip; format: functional, organism-based; parameters: dose 90.8 mg/kg
In short: (§1)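 Male Swiss albino Hale-Stoner mice with a right caudectomy made by suction. A lesion was accepted if the mouse responded to apomorphine 4 weeks after surgery. Compounds were dissolved in 0.9% saline and injected ip at random into groups of six, with a maximum dose of 0.348 mmol/kg. 18 mice were used per compound, and mice were retested after 5–6 day intervals. Onset and duration of the asymmetric posture are reported as mean ± SE from six animals.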

Mus musculus [2] = assay: Postural effect on caudectomized Swiss albino mouse assessed as latency to onset time of asymmetric postural effect at 25 mg/kg, ip; format: functional; settings: route intraperitoneal; in short: as §1
Mus musculus [3] = assay: Postural effect on caudectomized Swiss albino mouse assessed as latency to onset time of asymmetric postural effect at 50 mg/kg, ip; format: functional; settings: route intraperitoneal; in short: as §1
Mus musculus [4] = assay: Postural effect on caudectomized Swiss albino mouse assessed as time duration of asymmetric posture at 25 mg/kg, ip; format: functional; settings: route intraperitoneal; in short: as §1
Mus musculus [5] = assay: Postural effect on caudectomized Swiss albino mouse assessed as time duration of asymmetric posture at 50 mg/kg, ip; format: functional; settings: route intraperitoneal
In short: (§2)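 Male Swiss albino Hale-Stoner mice given a right caudectomy by suction. The lesion counted as successful if the mice reacted to apomorphine 4 weeks later. Drug was given ip in 0.9% saline, up to 0.348 mmol/kg, to randomised groups of six, with 5-6 days before reuse. Onset and duration of asymmetric posture are reported as mean ± SE from six animals.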

Mus musculus [6] = assay: Reversal of reserpine-induced catalepsy in ip dosed Swiss albino (CD1) mouse; format: functional
In short: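 Male Swiss albino CD1 mice, 5 weeks old, got reserpine 5 mg/kg ip, then α-MTM 250 mg/kg ip 17 h later, then the test drug ip 4 h after that. Catalepsy was scored by the rubber-stopper test (time to step off the stopper). At least four doses were used, with ≥8 mice per dose. ED50 was taken from a log-probit plot of percent responders against dose.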

Mus musculus [7] = assay: Postural effect on caudectomized Swiss albino mouse assessed as time duration of asymmetric posture at 1 mg/kg, ip; format: functional; settings: route intraperitoneal; in short: as §1
Mus musculus [8] = assay: Postural effect on caudectomized Swiss albino mouse assessed as latency to onset time of asymmetric postural effect at 1 mg/kg, ip; format: functional; settings: route intraperitoneal; in short: as §1
Mus musculus [9] = assay: Postural effect on caudectomized Swiss albino mouse assessed as latency to onset time of asymmetric postural effect at 26.8 mg/kg, ip; format: functional, organism-based; parameters: dose 26.8 mg/kg
In short: (§3)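 Male Swiss albino Hale-Stoner mice with right caudectomy by suction, used if responsive to apomorphine 4 weeks post-lesion. Compound in 0.9% saline given ip, maximum 0.348 mmol/kg. 18 mice per compound in random groups of six, retested after 5–6 day intervals. Onset latency and duration of asymmetric posture recorded; mean ± SE from six animals.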

Mus musculus [10] = assay: Postural effect on caudectomized Swiss albino mouse assessed as latency to onset time of asymmetric postural effect at 107.2 mg/kg, ip; format: functional; settings: route intraperitoneal; in short: as §3
Mus musculus [11] = assay: Postural effect on caudectomized Swiss albino mouse assessed as time duration of asymmetric posture at 107.2 mg/kg, ip; format: functional; settings: route intraperitoneal; in short: as §3
Mus musculus [12] = assay: Postural effect on caudectomized Swiss albino mouse assessed as latency to onset time of asymmetric postural effect at 29.9 mg/kg, ip; format: functional; settings: route intraperitoneal; in short: as §1
Mus musculus [13] = assay: Postural effect on caudectomized Swiss albino mouse assessed as latency to onset time of asymmetric postural effect at 59.8 mg/kg, ip; format: functional; settings: route intraperitoneal; in short: as §1
Mus musculus [14] = assay: Postural effect on caudectomized Swiss albino mouse assessed as time duration of asymmetric posture at 29.9 mg/kg, ip; format: functional; settings: route intraperitoneal; in short: as §1
Mus musculus [15] = assay: Postural effect on caudectomized Swiss albino mouse assessed as time duration of asymmetric posture at 59.8 mg/kg, ip; format: functional; settings: route intraperitoneal; in short: as §2
Mus musculus [16] = assay: Postural effect on caudectomized Swiss albino mouse assessed as time duration of asymmetric posture at 23.8 mg/kg, ip; format: functional; settings: route intraperitoneal; in short: as §1
Mus musculus [17] = assay: Postural effect on caudectomized Swiss albino mouse assessed as time duration of asymmetric posture at 47.6 mg/kg, ip; format: functional; settings: route intraperitoneal; in short: as §1
Mus musculus [18] = assay: Postural effect on caudectomized Swiss albino mouse assessed as time duration of asymmetric posture at 71.4 mg/kg, ip; format: functional; settings: route intraperitoneal; in short: as §2
Mus musculus [19] = assay: Postural effect on caudectomized Swiss albino mouse assessed as latency to onset time of asymmetric postural effect at 23.8 mg/kg, ip; format: functional; settings: route intraperitoneal; in short: as §1
Mus musculus [20] = assay: Postural effect on caudectomized Swiss albino mouse assessed as latency to onset time of asymmetric postural effect at 47.6 mg/kg, ip; format: functional; settings: route intraperitoneal; in short: as §1
Mus musculus [21] = assay: Postural effect on caudectomized Swiss albino mouse assessed as latency to onset time of asymmetric postural effect at 71.4 mg/kg, ip; format: functional; settings: route intraperitoneal; in short: as §1
Mus musculus [22] = assay: Postural effect on caudectomized Swiss albino mouse assessed as latency to onset time of asymmetric postural effect at 34.2 mg/kg, ip; format: functional; settings: route intraperitoneal; in short: as §1
Mus musculus [23] = assay: Postural effect on caudectomized Swiss albino mouse assessed as latency to onset time of asymmetric postural effect at 68.4 mg/kg, ip; format: functional; settings: route intraperitoneal; in short: as §1
Mus musculus [24] = assay: Postural effect on caudectomized Swiss albino mouse assessed as time duration of asymmetric posture at 34.2 mg/kg, ip; format: functional; settings: route intraperitoneal; in short: as §1
Mus musculus [25] = assay: Postural effect on caudectomized Swiss albino mouse assessed as time duration of asymmetric posture at 68.4 mg/kg, ip; format: functional; settings: route intraperitoneal; in short: as §2
Mus musculus [26] = assay: Postural effect on caudectomized Swiss albino mouse assessed as latency to onset time of asymmetric postural effect at 32.3 mg/kg, ip; format: functional; settings: route intraperitoneal; in short: as §1
Mus musculus [27] = assay: Postural effect on caudectomized Swiss albino mouse assessed as latency to onset time of asymmetric postural effect at 64.6 mg/kg, ip; format: functional; settings: route intraperitoneal; in short: as §1
Mus musculus [28] = assay: Postural effect on caudectomized Swiss albino mouse assessed as latency to onset time of asymmetric postural effect at 96.9 mg/kg, ip; format: functional; settings: route intraperitoneal; in short: as §1
Mus musculus [29] = assay: Postural effect on caudectomized Swiss albino mouse assessed as time duration of asymmetric posture at 32.3 mg/kg, ip; format: functional; settings: route intraperitoneal; in short: as §1
Mus musculus [30] = assay: Postural effect on caudectomized Swiss albino mouse assessed as time duration of asymmetric posture at 64.6 mg/kg, ip; format: functional; settings: route intraperitoneal; in short: as §2
Mus musculus [31] = assay: Postural effect on caudectomized Swiss albino mouse assessed as time duration of asymmetric posture at 96.9 mg/kg, ip; format: functional; settings: route intraperitoneal; in short: as §2
Mus musculus [32] = assay: Postural effect on caudectomized Swiss albino mouse assessed as time duration of asymmetric posture at 858 mg/kg, ip; format: functional; settings: route intraperitoneal
Mus musculus [33] = assay: Postural effect on caudectomized Swiss albino mouse assessed as latency to onset time of asymmetric postural effect at 858 mg/kg, ip; format: functional; settings: route intraperitoneal
Mus musculus [34] = assay: Postural effect on caudectomized Swiss albino mouse assessed as latency to onset time of asymmetric postural effect at 104.8 mg/kg, ip; format: functional, organism-based; parameters: dose 104.8 mg/kg; in short: as §1
Mus musculus [35] = assay: Postural effect on caudectomized Swiss albino mouse assessed as latency to onset time of asymmetric postural effect at 28 mg/kg, ip; format: functional; settings: route intraperitoneal; in short: as §1
Mus musculus [36] = assay: Postural effect on caudectomized Swiss albino mouse assessed as latency to onset time of asymmetric postural effect at 56 mg/kg, ip; format: functional; settings: route intraperitoneal; in short: as §1
Mus musculus [37] = assay: Postural effect on caudectomized Swiss albino mouse assessed as time duration of asymmetric posture at 28 mg/kg, ip; format: functional; settings: route intraperitoneal; in short: as §1
Mus musculus [38] = assay: Postural effect on caudectomized Swiss albino mouse assessed as time duration of asymmetric posture at 56 mg/kg, ip; format: functional; settings: route intraperitoneal; in short: as §2
Mus musculus [39] = assay: Postural effect on caudectomized Swiss albino mouse assessed as time duration of asymmetric posture at 22.6 mg/kg, ip; format: functional; settings: route intraperitoneal; in short: as §1
Mus musculus [40] = assay: Postural effect on caudectomized Swiss albino mouse assessed as time duration of asymmetric posture at 45.2 mg/kg, ip; format: functional; settings: route intraperitoneal; in short: as §1
Mus musculus [41] = assay: Postural effect on caudectomized Swiss albino mouse assessed as time duration of asymmetric posture at 67.8 mg/kg, ip; format: functional; settings: route intraperitoneal; in short: as §2
Mus musculus [42] = assay: Postural effect on caudectomized Swiss albino mouse assessed as latency to onset time of asymmetric postural effect at 22.6 mg/kg, ip; format: functional; settings: route intraperitoneal; in short: as §1
Mus musculus [43] = assay: Postural effect on caudectomized Swiss albino mouse assessed as latency to onset time of asymmetric postural effect at 45.2 mg/kg, ip; format: functional; settings: route intraperitoneal; in short: as §1
Mus musculus [44] = assay: Postural effect on caudectomized Swiss albino mouse assessed as latency to onset time of asymmetric postural effect at 67.8 mg/kg, ip; format: functional; settings: route intraperitoneal; in short: as §1
Mus musculus [45] = assay: Postural effect on caudectomized Swiss albino mouse assessed as latency to onset time of asymmetric postural effect at 91.2 mg/kg, ip; format: functional, organism-based; parameters: dose 91.2 mg/kg; in short: as §3

SMILES: CCCCNCCc1ccc(O)c(O)c1
- Activity (Mus musculus [1]): inactive

SMILES: CCCCN(CCC)CCc1ccc(O)c(O)c1.Cl
- Time (Mus musculus [2]): 3.7 min
- Time (Mus musculus [3]): 3.7 min
- Time (Mus musculus [4]): 6.4 min
- Time (Mus musculus [5]): 25.8 min
- ED50 (Mus musculus [6]): 8.6 mg/kg

SMILES: CN1CCc2cccc3c2[C@H]1Cc1ccc(O)c(O)c1-3.CN1CCc2cccc3c2[C@H]1Cc1ccc(O)c(O)c1-3.Cl.Cl.O [APOMORPHINE HYDROCHLORIDE]
- Time (Mus musculus [7]): 12.8 min
- Time (Mus musculus [8]): 4.6 min
- ED50 (Mus musculus [6]): 0.11 mg/kg

SMILES: CN(CCc1ccccc1)CCc1ccc(O)c(O)c1.Cl
- Activity (Mus musculus [9]): inactive
- Time (Mus musculus [10]): 6.9 min
- Time (Mus musculus [11]): 21.2 min
- ED50 (Mus musculus [6]): 101 mg/kg

SMILES: Br.CCCN(CCC)C1CCc2cc(O)c(O)cc2C1 (centres undefined)
- Time (Mus musculus [12]): 2.8 min
- Time (Mus musculus [13]): 2 min
- Time (Mus musculus [14]): 17 min
- Time (Mus musculus [15]): 31.5 min
- ED50 (Mus musculus [6]): 1.6 mg/kg

SMILES: CCCN(CCC)CCc1ccc(O)c(O)c1.Cl
- Time (Mus musculus [16]): 6.2 min
- Time (Mus musculus [17]): 13.9 min
- Time (Mus musculus [18]): 21.9 min
- Time (Mus musculus [19]): 1.8 min
- Time (Mus musculus [20]): 3.7 min
- Time (Mus musculus [21]): 3.1 min
- ED50 (Mus musculus [6]): 16 mg/kg

SMILES: CCCCCN(CCC)CCc1ccc(O)c(O)c1.Cl
- Time (Mus musculus [22]): 3.7 min
- Time (Mus musculus [23]): 4.2 min
- Time (Mus musculus [24]): 17.4 min
- Time (Mus musculus [25]): 20.6 min
- ED50 (Mus musculus [6]): 8.7 mg/kg

SMILES: Br.CCCCN(CCCC)C1CCc2cc(O)c(O)cc2C1 (centres undefined)
- Time (Mus musculus [26]): 1 min
- Time (Mus musculus [27]): 5.3 min
- Time (Mus musculus [28]): 4.1 min
- Time (Mus musculus [29]): 1.6 min
- Time (Mus musculus [30]): 8.8 min
- Time (Mus musculus [31]): 13.7 min
- ED50 (Mus musculus [6]): 44 mg/kg

SMILES: N[C@@H](Cc1ccc(O)c(O)c1)C(=O)O [LEVODOPA]
- Time (Mus musculus [32]): 24 min
- Time (Mus musculus [33]): 17.7 min
- ED50 (Mus musculus [6]): 248 mg/kg

SMILES: CCCCN(CCCC)CCc1ccc(O)c(O)c1
- Activity (Mus musculus [34]): inactive

SMILES: CCCN(CCc1ccc(O)c(O)c1)Cc1ccccc1.Cl
- Time (Mus musculus [35]): 5.2 min
- Time (Mus musculus [36]): 5.7 min
- Time (Mus musculus [37]): 7.8 min
- Time (Mus musculus [38]): 26.6 min
- ED50 (Mus musculus [6]): 21 mg/kg

SMILES: CCCCN(C)CCc1ccc(O)c(O)c1.Cl
- Time (Mus musculus [39]): 3.7 min
- Time (Mus musculus [40]): 2.3 min
- Time (Mus musculus [41]): 2.2 min
- Time (Mus musculus [42]): 0.4 min
- Time (Mus musculus [43]): 1.3 min
- Time (Mus musculus [44]): 3.1 min
- ED50 (Mus musculus [6]): 61 mg/kg

SMILES: CCCCN(CCc1ccccc1)CCc1ccc(O)c(O)c1
- Activity (Mus musculus [45]): inactive
